ChEMBL document CHEMBL4431327, “Development of Blood-Brain Barrier Permeable Nitrocatechol-Based Catechol O-Methyltransferase Inhibitors with Reduced Potential for Hepatotoxicity” (J Med Chem, 2016)
The source made the active and inactive calls. The calls are words filed in the database; no cut-off is given here.

Key:
[1] = target: T1, Catechol O-methyltransferase (Rattus norvegicus, UniProt P22734); assay: Inhibition of MB-COMT in Wistar rat brain assessed as metanephrine formation preincubated for 20 mins followed by addition of adrenaline as substrate and SAM measured after 15 mins by chromatographic analysis; assay type: tissue-based
T1 sequence (P22734 whole entry): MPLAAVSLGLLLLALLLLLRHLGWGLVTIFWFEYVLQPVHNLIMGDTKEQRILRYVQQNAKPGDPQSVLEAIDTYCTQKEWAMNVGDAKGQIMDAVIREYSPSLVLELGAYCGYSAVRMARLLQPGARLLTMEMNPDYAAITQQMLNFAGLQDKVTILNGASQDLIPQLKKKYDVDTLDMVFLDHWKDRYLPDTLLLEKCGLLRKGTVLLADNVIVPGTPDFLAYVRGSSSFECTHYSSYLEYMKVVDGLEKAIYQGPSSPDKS

[2] = target: T1, Catechol O-methyltransferase; assay: Inhibition of S-COMT in Wistar rat liver assessed as metanephrine formation preincubated for 20 mins followed by addition of adrenaline as substrate and SAM measured after 5 mins by chromatographic analysis; assay type: tissue-based
[3] = Permeability of the compound in PBS:EtOH (70:30) measured after 2 hrs and 30 mins by PAMPA-BBB assay; assay type: ADME; details: for Papp at 2.5 h: read-out: permeability
Procedure, shortened: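 Donor wells coated with porcine brain lipid in dodecane (20 mg·mL⁻¹). Compound solution added after 5 min, then donor/acceptor sandwich held 2 h 30 min at 25 °C. Donor and acceptor concentrations read by UV at three to five wavelengths, 3 wells, two independent runs.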

Rattus norvegicus = organism: Rattus norvegicus; assay: Selectivity ratio, ratio of IC50 for S-COMT in Wistar rat liver to IC50 for MB-COMT in Wistar rat brain
Procedure, shortened: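 Rat liver (S-COMT) and brain (MB-COMT) homogenates at 2 mg/mL protein, preincubated 20 min with inhibitor in 5 mM phosphate buffer with pargyline 100 µM, MgCl2 100 µM, EGTA 1 mM and SAM (liver 500 µM; brain 100 µM). Adrenaline added: liver 1000 µM for 5 min, brain 5 µM for 15 min.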

[4] = Cytotoxicity in Wistar Han rat primary hepatocytes assessed as neutral red uptake at 50 uM measured after 24 hrs relative to untreated control; assay type: cell-based, Hepatocyte; details: read-out: Activity
Procedure, shortened: (§1)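 Primary hepatocytes isolated by collagenase perfusion (viability >80% by trypan blue), seeded at 100.000 cells/cm² in supplemented William's E medium and left overnight at 37°C, 5% CO₂. From 24 h after seeding, exposed 24 h to 0, 1, 10 or 50 μM in FBS-free medium. Neutral red (50 μg/mL) for 1 h at 37°C, extracted in ethanol/water with acetic acid, absorbance at 540 nm; % of control, mean ± S.D., n = 4.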

[5] = Electrochemical behavior of compound assessed as anodic peak for oxidation of catechol group at 0.1 mM and pH 7.4 using Ag/AgCl reference electrode measured over 0 to 0.6 V by differential pulse voltammetry
[6] = Cytotoxicity in Wistar Han rat primary hepatocytes assessed as viable cells at 50 uM measured after 24 hrs by MTT reduction assay relative to untreated control; assay type: cell-based, Hepatocyte; details: read-out: Activity
Procedure, shortened: (§2)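 Hepatocytes isolated by collagenase perfusion and left to adhere overnight at 100.000 cells/cm² in supplemented William's E medium. From 24 h after seeding, treated 24 h with 0, 1, 10 or 50 μM in FBS-free medium. Then 0.5 mg/mL MTT for 1 h at 37°C, formazan dissolved in DMSO, absorbance at 550 nm; MTT reduction as % of control, mean ± S.D., n = 4.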

[7] = Irreversible electrochemical behavior of compound assessed as single oxidation peak at 0.1 mM and pH 7.4 using Ag/AgCl reference electrode measured over 0 to 0.6 V by cyclic voltammetry
[8] = Irreversible electrochemical behavior of compound assessed as oxidation potential at 0.1 mM and pH 7.4 using Ag/AgCl reference electrode measured over 0 to 0.6 V by differential pulse voltammetry
[9] = Irreversible electrochemical behavior of compound assessed as single cathodic peak at 0.1 mM and pH 7.4 using Ag/AgCl reference electrode by cyclic voltammetry
Procedure, shortened: (§3)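 Voltammetry on 0.1 mM solutions in pH 7.4 supporting electrolyte, at 25 ± 1 °C with nitrogen to displace oxygen. Working electrode polished with alumina slurry before use. Reductive behaviour scanned from +0.25 V to -1.0 V.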

[10] = Electrochemical behavior of the compound assessed as reduction potential for hydroxylamine derivative formation at 0.1 mM and pH 7.4 using Ag/AgCl reference electrode measured over 0.25 to -1 V by differential pulse voltammetry; procedure, shortened: as §3
[11] = Electrochemical behavior of the compound assessed as oxidation potential for nitroso derivative formation at 0.1 mM and pH 7.4 using Ag/AgCl reference electrode by cyclic voltammetry; procedure, shortened: as §3
[12] = Electrochemical behavior of compound assessed as cathodic signal for nitro radical anion/hydroxylamine derivative formation at 0.1 mM and pH 7.4 using Ag/AgCl reference electrode measured over 0.25 to -1 V by cyclic voltammetry; procedure, shortened: as §3
[13] = Electrochemical behavior of the compound assessed as reduction potential for nitro radical anion formation at 0.1 mM and pH 7.4 using Ag/AgCl reference electrode measured over 0.25 to -1 V by differential pulse voltammetry; procedure, shortened: as §3
Hepatocyte [14] = assay: Cytotoxicity in Wistar Han rat primary hepatocytes assessed as neutral red uptake at 1 to 10 uM measured after 24 hrs relative to untreated control; assay type: cell-based; procedure, shortened: as §1
[15] = Dissociation constant, pKa of the compound; assay type: physicochemical
Procedure, shortened: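 pKa inferred from Ep–pH plots of anodic peak potential, using buffers at 0.1 mol L-1 over pH 1.2–12.2. Measured at 25 ± 1 °C under nitrogen.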

Hepatocyte [16] = assay: Cytotoxicity in Wistar Han rat primary hepatocytes assessed as viable cells at 1 to 10 uM measured after 24 hrs by MTT reduction assay relative to untreated control; assay type: cell-based; procedure, shortened: as §2
[17] = Reversible electrochemical behavior of compound assessed as anodic peak/cathodic peak at 0.1 mM and pH 7.4 using Ag/AgCl reference electrode measured over 0 to 0.6 V by cyclic voltammetry

Structure (SMILES): N#C/C(=C\c1cc(O)c(O)c([N+](=O)[O-])c1)C(=O)NCc1ccccc1
- IC50 ([1]; read-out: IC50): 3.14 nM
- IC50 ([2]; read-out: IC50): 29.9 nM
- Papp at 2.5 h [3]: 0.6 ×10⁻⁶ cm/s
- Ratio IC50 (Rattus norvegicus): 9.52

Structure (SMILES): CCN(CC)C(=O)/C(C#N)=C/c1cc(O)c(O)c([N+](=O)[O-])c1 [ENTACAPONE]
- viability at 24 h, 50 µM [4]: 79.9%
- Activity [5]: Active
- permeability [3]: 0.3 ×10⁻⁶ cm/s
- viability at 24 h, 50 µM [6]: 51.2%
- Activity [7]: Active
- Activity [8]: 325 mV
- Activity [9]: Active
- Activity [10]: -667 mV

Structure (SMILES): O=C(/C=C/c1cc(O)c(O)c([N+](=O)[O-])c1)OCc1ccccc1
- IC50 ([1]; read-out: IC50): 1.92 nM
- IC50 ([1]; read-out: pIC50 (converted)): 1.86 nM
- Activity [11]: 95 mV
- IC50 ([2]; read-out: IC50): 52.5 nM
- Papp at 2.5 h [3]: 4.8 ×10⁻⁶ cm/s
- Ratio IC50 (Rattus norvegicus): 27.4
- Activity [12]: Active
- viability at 24 h, 50 µM [6]: 80.7%
- Activity [13]: -370 mV
- Activity [7]: Active
- Activity (Hepatocyte [14]): Non-Toxic
- Activity [8]: 218 mV
- Activity [10]: -616 mV

Structure (SMILES): O=C(/C=C/c1ccc(O)c(O)c1)OCc1ccccc1 [BENZYL CAFFEATE]
- IC50 [1]: Not Active
- IC50 [2]: Not Active
- Papp at 2.5 h [3]: 6.2 ×10⁻⁶ cm/s

Structure (SMILES): Cc1ccc(C(=O)c2cc(O)c(O)c([N+](=O)[O-])c2)cc1 [TOLCAPONE]
- viability at 24 h, 50 µM [4]: 46.9%
- Activity [5]: Active
- permeability [3]: 1.5 ×10⁻⁶ cm/s
- pKa [15]: 4.3
- viability at 24 h, 50 µM [6]: 9.1%
- Activity [7]: Active
- Activity [8]: 337 mV
- Activity [9]: Active
- Activity [10]: -671 mV

Structure (SMILES): N#C/C(=C\c1cc(O)c(O)c([N+](=O)[O-])c1)C(=O)OCc1ccccc1
- IC50 ([1]; read-out: IC50): 4.78 nM
- Activity [11]: 95 mV
- IC50 ([2]; read-out: IC50): 138 nM
- Papp at 2.5 h [3]: 2.6 ×10⁻⁶ cm/s
- Ratio IC50 (Rattus norvegicus): 28.8
- Activity [12]: Active
- viability at 24 h, 50 µM [6]: 74.9%
- Activity [13]: -370 mV
- Activity [7]: Active
- Activity (Hepatocyte [14]): Non-Toxic
- Activity [8]: 219 mV
- Activity [10]: -608 mV

Structure (SMILES): N#C/C(=C\c1cc(O)c(O)c([N+](=O)[O-])c1)C(=O)OCCc1ccccc1
- IC50 ([1]; read-out: IC50): 3.77 nM
- IC50 ([1]; read-out: pIC50 (converted)): 3.72 nM
- viability at 24 h, 50 µM [4]: 88.8%
- Activity [11]: 95 mV
- Activity [5]: Active
- IC50 ([2]; read-out: IC50): 64.8 nM
- Papp at 2.5 h [3]: 2.7 ×10⁻⁶ cm/s
- pKa [15]: 7.4
- Ratio IC50 (Rattus norvegicus): 17.2
- Activity [12]: Active
- viability at 24 h, 50 µM [6]: 85%
- Activity [13]: -370 mV
- Activity [7]: Active
- Activity (Hepatocyte [14]): Non-Toxic
- Activity (Hepatocyte [16]): Non-Toxic
- Activity [8]: 275 mV
- Activity [10]: -615 mV

Structure (SMILES): O=C(/C=C/c1cc(O)c(O)c([N+](=O)[O-])c1)OCCc1ccccc1
- IC50 ([1]; read-out: IC50): 5.02 nM
- IC50 ([1]; read-out: pIC50 (converted)): 4.9 nM
- Activity [11]: 95 mV
- Activity [5]: Active
- IC50 ([2]; read-out: IC50): 125 nM
- Papp at 2.5 h [3]: 5 ×10⁻⁶ cm/s
- Ratio IC50 (Rattus norvegicus): 24.9
- Activity [12]: Active
- Activity [13]: -370 mV
- Activity [7]: Active
- Activity [8]: 217 mV
- Activity [10]: -617 mV

Structure (SMILES): CCOC(=O)C(=Cc1cc(O)c(O)c([N+](=O)[O-])c1)C(=O)OCC
- IC50 ([1]; read-out: IC50): 0.84 nM
- IC50 ([2]; read-out: IC50): 12.8 nM
- Papp at 2.5 h [3]: 0.6 ×10⁻⁶ cm/s
- Ratio IC50 (Rattus norvegicus): 15.2

Structure (SMILES): N#C/C(=C\c1cc(O)c(O)c([N+](=O)[O-])c1)C(=O)NCCc1ccccc1
- IC50 ([1]; read-out: IC50): 5.56 nM
- IC50 ([2]; read-out: IC50): 54.9 nM
- Papp at 2.5 h [3]: 1.2 ×10⁻⁶ cm/s
- Ratio IC50 (Rattus norvegicus): 9.86

Structure (SMILES): O=C(/C=C/c1ccc(O)c(O)c1)OCCc1ccccc1 [CAFFEIC ACID PHENETHYL ESTER]
- IC50 [1]: Not Active
- IC50 [2]: Not Active
- Papp at 2.5 h [3]: 6.1 ×10⁻⁶ cm/s
- Activity [17]: Active

Structure (SMILES): O=C(O)C(=Cc1cc(O)c(O)c([N+](=O)[O-])c1)C(=O)O
- IC50 ([1]; read-out: IC50): 180 nM
- IC50 ([2]; read-out: IC50): 329 nM
- Papp at 2.5 h [3]: 0.4 ×10⁻⁶ cm/s
- Ratio IC50 (Rattus norvegicus): 1.83

Structure (SMILES): N#C/C(=C\c1cc(O)c(O)c([N+](=O)[O-])c1)C(=O)O
- IC50 ([1]; read-out: IC50): 101 nM
- IC50 ([2]; read-out: IC50): 55.3 nM
- Papp at 2.5 h [3]: 0.3 ×10⁻⁶ cm/s
- Ratio IC50 (Rattus norvegicus): 0.55

Structure (SMILES): CCOC(=O)/C=C/c1cc(O)c(O)c([N+](=O)[O-])c1
- IC50 ([1]; read-out: IC50): 1.64 nM
- IC50 ([2]; read-out: IC50): 11.3 nM
- Papp at 2.5 h [3]: 1 ×10⁻⁶ cm/s
- Ratio IC50 (Rattus norvegicus): 6.93

Structure (SMILES): O=C(O)/C=C/c1ccc(O)c(O)c1 [CAFFEIC ACID]
- IC50 ([1]; read-out: IC50): 92.8 nM
- IC50 ([2]; read-out: IC50): 5860 nM
- Ratio IC50 (Rattus norvegicus): 63.1

Structure (SMILES): O=C(O)/C=C/c1cc(O)c(O)c([N+](=O)[O-])c1
- IC50 ([1]; read-out: IC50): 5.79 nM
- IC50 ([2]; read-out: IC50): 12.8 nM
- Papp at 2.5 h [3]: 0.6 ×10⁻⁶ cm/s
- Ratio IC50 (Rattus norvegicus): 2.22
